This is an account of results in ChEMBL document CHEMBL1240363, “Pharmacokinetics of ertapenem following intravenous and subcutaneous infusions in patients” (Antimicrob Agents Chemother, 2010).

As usually defined, the Cmax is the peak of the concentration-time curve. By clearance is commonly meant a measure of how efficiently the substance is removed, as volume per time. A word on the Tmax: it is the time at which the peak concentration occurs. As a reminder, the half-life is the time needed for the level to fall by half in the phase considered. Read a high half-life as slow loss.

The nature of data set [1]: fT>MIC […]-infected kinetic model. It is filed as functional.
Data set [2] can be described thus: Cmax in patient with bacterial infection at 1 gm[…], sc administered at 30 mins regimen for 24 hrs by LC/MS/MS analysis. Type of data set: ADME, organism-based. Further details: route subcutaneous. The settings on record: human, in vivo. The method, boiled down:
(§1)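 Six infected patients received ertapenem 1 g once daily, infused over 30 min: first i.v. via a central vein, then s.c. into the anterior thigh for one day. Arterial plasma was sampled over 24 h at steady state (i.v. on days 4–7). Plasma was stabilized 1:1 at pH 6.5 and assayed by LC-MS/MS. Total concentrations were fitted with compartmental models (1/y weighting), giving Cmax, tmax, t1/2, AUC0-24, CL and Vss as mean ± SD.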

A short description of data set [3]: fT>MIC methicillin-resistant Staphylococcus aureus-infected kinetic model. It is filed as functional.
Data set [4] is described as follows: fT>MIC […] Escherichia coli-infected kinetic model. Type of data set: functional.
The nature of data set [5]: Volume of distribution at steady state in patient with bacterial infection at 1 gm, iv administered at 30 mins regimen for 24 hrs by LC/MS/MS analysis. The note with it: human, in vivo, read-out: Vdss.
Data set [6] can be described thus: fT>MIC […] Klebsiella pneumoniae-infected kinetic model. It is filed as functional.
Data set [7] in a line: Clearance in patient with bacterial infection at 1 gm[…], iv administered at 30 mins regimen for 24 hrs by LC/MS/MS analysis. The settings on record: human, in vivo. Type of data set: ADME, organism-based. The method, boiled down:
as §1

A further data set relates to Homo sapiens. The data set can be described thus: Ratio of AUC (0 to 24 hrs) in sc dosed patient with bacterial infection to AUC (0 to 24 hrs) in iv dosed patient with bacterial infection. The note with it: in vivo. Type of data set: ADME, organism-based. The method, boiled down: as §1
Data set [8] can be described thus: Tmax in patient with bacterial infection at 1 gm[…], iv administered at 30 mins regimen for 24 hrs by LC/MS/MS analysis. It is filed as ADME, organism-based. The note with it: human, in vivo. Summed up:
as §1

The nature of data set [9]: Half life in patient with bacterial infection at […], iv administered at 30 mins regimen for 24 hrs by LC/MS/MS analysis. It is filed as ADME, organism-based. The note with it: human, in vivo. The method, boiled down: as §1
Data set [10] is described as follows: Cmax in patient with bacterial infection at 1 gm[…], iv administered at 30 mins regimen for 24 hrs by LC/MS/MS analysis. It is filed as ADME, organism-based. Further details: route intravenous. The note with it: human, in vivo. The method, boiled down: as §1
Data set [11] in a line: Tmax in patient with bacterial infection at 1 gm[…], sc administered at 30 mins regimen for 24 hrs by LC/MS/MS analysis. The settings on record: human, in vivo. It is filed as ADME, organism-based. Summed up:
as §1

The nature of data set [12]: Half life in patient with bacterial infection at […], sc administered at 30 mins regimen for 24 hrs by LC/MS/MS analysis. The settings on record: human, in vivo. Type of data set: ADME, organism-based. Summed up:
as §1

Consider `C[C@@H](O)[C@H]1C(=O)N2C(C(=O)O)=C(S[C@@H]3CN[C@H](C(=O)Nc4cccc(C(=O)O)c4)C3)[C@H](C)[C@H]12` [ERTAPENEM], for which the fT>MIC in [1], in data set [3], in data set [4] and in data set [6] was 30% throughout. The Cmax in data set [2] was determined as 43 µg/mL; in data set [10], 115 µg/mL. The Vd in [5] is 16.1 L. In [7], this compound showed a clearance of 63.3 mL/min. Besides, the “Ratio AUC” value in the data set on Homo sapiens was 0.99. Further, the Tmax in data set [8] was found to be 0.5 h; in data set [11], 2.7 h. Besides, the half-life in [9] is 3.9 h; in data set [12], 5.4 h.
